Test results taken from ChEMBL document CHEMBL4673342, “Lipid-Lowering Activities of Cucurbitacins Isolated from Trichosanthes cucumeroides and Their Synthetic Derivatives” (2020).
Activity calls are given as the source filed them. The rule behind the calls is not given here.

Tests used:
[1] = Induction of […] uptake in human HepG2 cells assessed as fold change at 5 uM by DIL probe based fluorescence assay; assay type: functional
Method in brief: (§1)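 HepG2 cells (passages 4–11) in DMEM/10% FBS were treated with DMSO or compound at 5 µM, then given DiI-labelled human plasma LDL (20 µg/mL) for 3 h at 37 °C in the dark. After ice-cold PBS/0.4% albumin rinses, cell-bound dye was extracted with isopropanol and fluorescence read at 520–578 nm. Uptake rate is relative to DMSO. Positive control nagilactone B at 5 µM; n = 3.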

HepG2 [2] = experiment: Down regulation of PCSK9 protein expression in human HepG2 cells by Western blot analysis; assay type: functional, cell-based; conditions: dose 1-20 µM
Method in brief: (§2)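 HepG2 cells were cultured 12 h, then held a further 24 h in medium with 2% LPDS. Cells were treated with compound across a concentration range, lysed with protease/phosphatase inhibitors, and 30 µg protein was run on 8% SDS-PAGE and blotted to PVDF. Membranes were blocked in 5% milk and probed overnight at 4 °C for LDLR or PCSK9. Mean ± SEM, n ≥ 5.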

HepG2 [3] = experiment: Upregulation of LDLR protein expression in human HepG2 cells by Western blot analysis; assay type: functional, cell-based; conditions: dose 1-20 µM; method in brief: as §2
HepG2 [4] = experiment: Induction of […] uptake in human HepG2 cells at 5 uM by DIL probe based fluorescence assay; assay type: functional, cell-based; method in brief: as §1

Row | SMILES | fold change (FC) [1] | Activity (HepG2 [2]) | Activity (HepG2 [3]) | Activity (HepG2 [4])
1 | CC(C)c1oc(=O)cc2c1[C@@H](O)[C@H]1OC(=O)[C@@]3(C)C[C@@H](O)[C@@H](O)[C@@]2(C)C13 (stereo partly drawn) | 2.07 | – | – | –
2 | CC(=O)OC(C)(C)/C=C/C(=O)[C@](C)(O)[C@H]1[C@H](O)C[C@@]2(C)[C@@H]3[C@@H](O)C=C4[C@@H](CC(=O)[C@@H](O)C4(C)C)[C@]3(C)C(=O)C[C@]12C | – | Dose-dependent effect | Dose-dependent effect | –
3 | CC(=O)[C@H]1[C@H](O)C[C@@]2(C)[C@@H]3CC=C4[C@@H](CC(=O)[C@@H](O)C4(C)C)[C@]3(C)C(=O)C[C@]12C | 2.53 | Dose-dependent effect | Dose-dependent effect | –
4 | CC(=O)OC(C)(C)CCC(=O)[C@](C)(O)[C@H]1[C@H](O)C[C@@]2(C)[C@@H]3CC=C4[C@@H](CC(=O)OC4(C)C)[C@]3(C)C(=O)C[C@]12C | – | – | – | Active
5 | CC(=O)OC(C)(C)[C@@H](O)CC(=O)[C@](C)(O)[C@H]1[C@H](O)C[C@@]2(C)[C@@H]3[C@@H](O)C=C4[C@@H](CC(=O)[C@@H](O)C4(C)C)[C@]3(C)C(=O)C[C@]12C | – | – | – | Active
